Assay results from different studies.
Target: Mitogen-activated protein kinase 8 (MAPK8, Homo sapiens, UniProt P45983)

| Structure (SMILES) | test | conditions | quantity | result |
| --- | --- | --- | --- | --- |
| Cn1c2c(c3ccc(Cl)c(Cl)c31)C(C#N)C1(CCNCC1)NC2=O (racemic) | thermal stability, DSF | 10 µM | ΔTm | 0.2 °C |
| FC(F)c1nc2ccccc2n1-c1nc(N2CCOCC2)nc(N2CCOCC2)n1 | enzyme activity, inhibitor | 10 µM | remaining activity | 93% |
| Nc1nc(NC2CCCCC2)sc1C(=O)c1ccccc1 | enzyme activity, inhibitor | 10 µM | remaining activity | 60% |
| CN(c1ccnc(CNc2nc(Nc3ccc4c(c3)CC(=O)N4)ncc2C(F)(F)F)n1)S(C)(=O)=O | cell-free assay, competition with immobilised ligand | 1 µM | remaining binding | 65% |
| O=C(Nc1cnn(-c2csc(C(=O)NC3COC3)c2)c1)Nc1c(F)cccc1Cl | enzyme activity, inhibitor | 5 µM | remaining activity | 49.1% |
| CO[C@@H](C)c1c(Nc2ccc([C@@H](N(C)C(=O)C3CCS(=O)(=O)CC3)C(F)(F)F)cc2)cnc2cc(Cl)nn12 | cell-free assay, competition with immobilised ligand | 1 µM | remaining binding | 69% |
| COc1cc(-c2cc(-c3ccc(N4CCNCC4)cc3)cnc2C)cc(OC)c1OC | enzyme activity, inhibitor | 1 µM | inhibition | 2% |
| CC(C)(C)C(=O)c1sc(NC2CCCCC2)nc1N | enzyme activity, inhibitor | 10 µM | remaining activity | 98% |
| O=C1NC(=O)c2cc(Nc3ccc(F)cc3)c(Nc3ccc(F)cc3)cc21 | cell-free assay | 0.5 µM | remaining signal | 91.4% |
| CN1CC(Oc2cnc(C#N)cc2-c2ccn3nc(NC(=O)C4CC4)cc3c2)C1 | enzyme activity, inhibitor | 1 µM | inhibition | -4% |
| C=CC(=O)Nc1cc(Nc2nccc(Nc3cc(Cl)c(F)cc3C(C)(C)O)n2)c(OC)cc1N1CC[C@@H](N(C)C)C1 | enzyme activity, inhibitor | 1 µM | inhibition | -3% |
| COc1cc(Nc2cnc(C#N)c(O[C@H](C)CN(C)C)n2)ncc1-c1cnn(C)c1 | enzyme activity, inhibitor, radiometric | 1 µM | remaining activity | 104% |
| CCCS(=O)(=O)Nc1ccc(F)c(C(=O)c2c[nH]c3ncc(-c4ccc(Cl)cc4)cc23)c1F | enzyme activity, inhibitor | 1 µM | inhibition | < 10% |
| N#CCCc1ccc2c(c1)-c1[nH]c3ccc([N+](=O)[O-])cc3c1CC(=O)N2 | cell-free assay | 0.5 µM | remaining signal | 93.1% |
| COc1cc(Cl)c(C(=O)N[C@@H](CN[C@H]2CC[C@@H](N)CC2)Cc2ccc(C#N)cc2)cc1-c1ccc(CN[C@H](C)c2ccc(C)cc2)o1 | enzyme activity, inhibitor | 1 µM | remaining activity | 100% |
| FC(F)(F)Oc1cccc(-c2cnc3ccc(-c4ccncc4)nn23)c1 | enzyme activity, inhibitor, radiometric | 1 µM | activity vs control | 91% |
| CN(C)C1CCN(CC#Cc2nn(C3CCCC3)c3nc(NCc4ccccc4)ncc23)C1 (centres unmarked) | enzyme activity, inhibitor, FRET | 1 µM | inhibition | 5% |
| Cc1cc(NC(=O)c2cccc3cc(-c4cccc5[nH]nc(N)c45)ccc23)ccc1F | enzyme activity, inhibitor | 0.1 µM | activity vs control | 103% |

| Structure (SMILES) | test | conditions | quantity | result |
| --- | --- | --- | --- | --- |
| COc1cc2c(N3CCN(C(=O)Nc4ccc(OC(C)C)cc4)CC3)ncnc2cc1OCCCN1CCCCC1 | cell-free assay | 0.5 µM | remaining signal | 105% |
| CNCc1ccc(-c2cc(-c3nc(-c4ccc(S(=O)(=O)C(C)C)cc4)cnc3N)on2)cc1 | enzyme activity, inhibitor | 0.4 µM | inhibition | 6% |
| Oc1cccc(-c2nc(N3CCOCC3)c3oc4ncccc4c3n2)c1 | enzyme activity, inhibitor | 10 µM | remaining activity | 102% |
| CN([C@@H]1CCc2c(CC(=O)O)c3ccccc3n2C1)S(=O)(=O)c1ccc(F)cc1 | cell-free assay, competition with immobilised ligand | 1 µM | remaining binding | 77% |
| CN1CCC2(CC1)NC(=O)c1c(c3ccc(Cl)c(Cl)c3n1C)C2C#N (racemic) | thermal stability, DSF | 10 µM | ΔTm | 0 °C |
| CC(C)(O)c1cncc(-c2nc3ccc(F)cc3n2C2CC2)c1 | cell-free assay, competition with immobilised ligand | 1 µM | remaining binding | 100% |
| CSc1nc(C)c(-c2ccnc(Nc3ccc(N4CCOCC4)cc3)c2)[nH]1 | enzyme activity, inhibitor | 10 µM | inhibition | 88.6% |
| CC(=O)C1=C(C)N(c2cccc(C(F)(F)F)c2)C(=O)N[C@@H]1c1ccc(C#N)nc1 | cell-free assay, competition with immobilised ligand | 1 µM | remaining binding | 100% |
| CC(C)(C)c1nc(-c2cccc(NS(=O)(=O)c3c(F)cccc3F)c2F)c(-c2ccnc(N)n2)s1 | enzyme activity, inhibitor, radiometric | 1 µM | remaining activity | 89% |
| CCCOc1ccc([C@@H]2[C@@H](C(=O)O)[C@H](c3ccc4c(c3)OCO4)CN2CC(=O)Nc2c(CC)cccc2CC)cc1 | cell-free assay, competition with immobilised ligand | 1 µM | remaining binding | 87% |
| N#CC1c2c([nH]c3c(Cl)c(Cl)ccc23)C(=O)NC12CCCCC2 (racemic) | thermal stability, DSF | 10 µM | ΔTm | 1.8 °C |
| O=C(Nc1ccc(Oc2ccc(F)cc2)cc1)N1CCc2ncccc2[C@H]1c1ccc(F)cc1 | cell-free assay, competition with immobilised ligand | 1 µM | remaining binding | 91% |
| Cc1sc(C(=O)NC2COC2)cc1-n1cc(NC(=O)Nc2c(F)cccc2Cl)cn1 | enzyme activity, inhibitor | 10 µM | remaining activity | 76.3% |
| Cn1c2c(Cl)c(Cl)ccc2c2cn[nH]c(=O)c21 | thermal stability, DSF | 10 µM | ΔTm | -0.3 °C |
| Cc1cc(NC(=O)c2cccc(S(F)(F)(F)(F)F)c2)cc(-n2ccn3nc(-c4cccnc4)cc23)c1 | cell-free assay, competition with immobilised ligand | 1 µM | remaining binding | 55.9% |
| Cn1c2c(c3ccc(Cl)c(Cl)c31)C(C#N)C1(CCCC1)NC2=O (centres unmarked) | thermal stability, DSF | 10 µM | ΔTm | 0.6 °C |
| COc1cc2ncnc(Nc3ccc(Oc4ccccc4)c(C)c3C)c2cc1OC | enzyme activity, inhibitor | 1 µM | inhibition | 2% |
